This is an account of results in ChEMBL document CHEMBL1137516, “A novel class of potent NF-kappaB signaling inhibitors” (Bioorg Med Chem Lett, 2007).

A value given as a limit tells only on which side of the number the result lay.

Test [1] is described as follows: Inhibition of NF-kappaB in A549 cells after 5 hrs by reporter gene assay. Format: cell-based. The conditions noted are these: Homo sapiens, A549, 5 h. In short, it runs like this: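 A549 cells stably transfected with a pNF-κB-SEAP reporter were plated at 2 · 10^4/well and left to attach overnight. They were pre-incubated 5 h with compound at 100, 30, 10, 3, 1, 0.3, 0.1 and 0 µM, then stimulated with 10 ng/ml TNF-α for 22 h. Supernatant SEAP was read by chemiluminescence, viability by CellTiter-Blue, with four replicates per concentration.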
For orientation: Reporter assays use an easily measured gene product as a stand-in for the process of interest.

The nature of test [2]: Inhibition of chymotrypsin like activity of human 20S proteasome. In short, it runs like this: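 20S proteasome (1.3 µg) was pre-incubated 10 min at room temperature in 25 mM HEPES pH 7.5, 0.5 mM EDTA, 0.033% SDS, then added to compound in DMSO and Suc-LLVY-AMC substrate (75 µM in the substrate solution). Fluorescence (ex 360/em 465 nm) was followed 20 min at 30 °C as RFU/min. Eight inhibitor concentrations were run in triplicate, and IC50 came from a four-parameter logistic fit.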

Test [3] deals with A549. Nature of the test: Inhibition of NF-kappaB in A549 cells at 20 uM after 5 hrs by reporter gene assay. Format: cell-based. As to conditions: Homo sapiens.
The test system of test [4] is PBMC. Nature of the test: Antiproliferative activity against human PBMC. Format: functional, cell-based. An outline of the steps: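 Human peripheral blood mononuclear cells were stimulated with phytohemagglutinin, so the proliferation read-out reflects mainly T-cells.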

Usually EC50 stands for the concentration at which the effect is half-maximal. The low end stands for higher potency in that assay, the high end for lower potency in that assay. On to `COc1cccc(NC(=O)N2CCC(c3nc(C(=O)N4CCN(c5cccc(C(F)(F)F)c5)CC4)cs3)CC2)c1`, for which the midpoint of the response in test [1], the EC50, lay at 7200 nM.
Still for that read-out and setting: in the case of `O=C(c1csc(C2CCN(S(=O)(=O)c3ccc(F)cc3Cl)CC2)n1)N1CCN(c2cccc(C(F)(F)F)c2)CC1` it was 20000 nM; in that of `O=C(Nc1cccc(F)c1)N1CCC(c2nc(C(=O)N3CCN(c4cccc(C(F)(F)F)c4)CC3)cs2)CC1`, 3400 nM; in that of `Cc1cc2nc(NC(=O)c3csc(C4CCN(c5ncnc6ccsc56)CC4)n3)[nH]c2cc1C`, 300 nM.
As a reminder, the IC50 is the concentration needed to halve the response being measured. High values mean weaker potency in that assay, low ones greater potency in that assay. For orientation: inhibition means the relative decrease from the control value, in per cent. Regarding `Cc1cc2nnc(C(=O)N3CCC(c4nc(C(=O)NC5CCN(Cc6ccccc6)C5)cs4)CC3)c(C)n2n1` (stereo not given), the figures for the 50% inhibitory concentration (IC50) in test [2] and in test [4] were 580 nM and 37000 nM, respectively. The inhibition in test [3] stood at 30%.
Compound `COc1nc(OC)nc(N2CCC(c3nc(C(=O)N4CCN(c5cccc(C(F)(F)F)c5)CC4)cs3)CC2)n1` gave an EC50 in test [1] of 4700 nM. This compound also came in with a half-maximal inhibitory concentration (IC50) in test [4] of 15000 nM.
As for `Cc1cc2nnc(C(=O)N3CCC(c4nc(C(=O)Nc5nc6cc(C(=O)c7ccccc7)ccc6[nH]5)cs4)CC3)c(C)n2n1`, the EC50 in test [1] was 900 nM.
On the same count and under the same terms, under `O=C(c1ccccc1)c1ccc2[nH]c(NC(=O)c3csc(C4CCN(c5ncnc6nc[nH]c56)CC4)n3)nc2c1` stands 300 nM.
Compound `O=C(c1ccccc1)c1ccc2[nH]c(NC(=O)c3csc(C4CCN(c5ncnc6ccsc56)CC4)n3)nc2c1` showed an EC50 in test [1] of 200 nM. Moreover, it took 2200 nM to reach half-maximal inhibition in test [4] (IC50).
Regarding `Cc1cc2nccc(N3CCC(c4nc(C(=O)Nc5nc6cc(C(=O)c7ccccc7)ccc6[nH]5)cs4)CC3)n2n1`, in test [1], the EC50 is 100 nM.
The same measure, in the same setting: under `Cc1cc2nc(NC(=O)c3csc(C4CCN(C(=O)c5ccccc5OC(F)(F)F)CC4)n3)[nH]c2cc1C` stands 3000 nM.
The compound `COc1cc(N2CCC(c3nc(C(=O)N4CCN(c5cccc(C(F)(F)F)c5)CC4)cs3)CC2)nc(OC)n1` had an EC50 in test [1] of 5000 nM.
Same read-out and setting: under `O=C(c1ccccc1)c1ccc2[nH]c(NC(=O)c3csc(C4CCN(c5ccncc5[N+](=O)[O-])CC4)n3)nc2c1` stands 300 nM; under `O=C(c1ccccc1)c1ccc2[nH]c(NC(=O)c3csc(C4CCN(C(=O)c5ccccc5OC(F)(F)F)CC4)n3)nc2c1`, 800 nM.
For the compound `N#Cc1ccc(CN2CCC(c3nc(C(=O)Nc4nc5cc(C(=O)c6ccccc6)ccc5[nH]4)cs3)CC2)cc1`, in test [1], the EC50 worked out at 300 nM.
The same measure, in the same setting: in the case of `COc1cc2ncnc(N3CCC(c4nc(C(=O)Nc5nc6cc(C(=O)c7ccccc7)ccc6[nH]5)cs4)CC3)c2cc1OC` it was 300 nM; in that of `Cc1cc2nnc(C(=O)N3CCC(c4nc(C(=O)N5CCN(c6cccc(C(F)(F)F)c6)CC5)cs4)CC3)c(C)n2n1`, over 20000 nM.
For the compound `O=C(c1csc(C2CCN(c3ccc(C(F)(F)F)cc3)CC2)n1)N1CCN(c2cccc(C(F)(F)F)c2)CC1`, the IC50 in test [2] was 480 nM. In test [1], it took 20000 nM to reach a half-maximal effect (EC50).
Regarding `O=C(c1ccccc1)c1ccc2[nH]c(NC(=O)c3csc(C4CCN(c5cc(C(F)(F)F)ncn5)CC4)n3)nc2c1`, it took 500 nM to reach a half-maximal effect in test [1] (EC50).
Compound `COc1cc(N2CCC(c3nc(C(=O)Nc4nc5cc(C(=O)c6ccccc6)ccc5[nH]4)cs3)CC2)nc(OC)n1` showed a half-maximal inhibitory concentration (IC50) in test [2] of over 3000 nM. Also, it took 300 nM to reach a half-maximal effect in test [1] (EC50).
Regarding `O=C(c1csc(C2CCN(S(=O)(=O)c3cccs3)CC2)n1)N1CCN(c2cccc(C(F)(F)F)c2)CC1`, in test [1], the half-maximal effective concentration (EC50) was 20000 nM.
In test [1], `O=C(c1ccccc1)c1ccc2[nH]c(NC(=O)c3csc(C4CCN(c5ccnc6ncnn56)CC4)n3)nc2c1` returned an EC50 of 100 nM. Moreover, the IC50 in test [4] is 3600 nM.
In test [1], `N#Cc1ccc(CN2CCC(c3nc(C(=O)N4CCN(c5cccc(C(F)(F)F)c5)CC4)cs3)CC2)cc1` yielded an EC50 of 8500 nM.
Same read-out and setting: under `O=C(c1ccsc1)c1ccc2[nH]c(NC(=O)c3csc(C4CCN(c5ncnc6ccsc56)CC4)n3)nc2c1` stands 500 nM; under `COc1nc(OC)nc(N2CCC(c3nc(C(=O)Nc4nc5cc(C(=O)c6ccsc6)ccc5[nH]4)cs3)CC2)n1`, 400 nM.
In test [1], `COC(=O)c1nc2nccc(N3CCC(c4nc(C(=O)Nc5nc6cc(C(=O)c7ccccc7)ccc6[nH]5)cs4)CC3)n2n1` registered an EC50 of 500 nM. Further, the IC50 in test [4] is 2500 nM.
`COc1nc(OC)nc(N2CCC(c3nc(C(=O)Nc4nc5cc(C(=O)c6ccccc6)ccc5[nH]4)cs3)CC2)n1`: a half-maximal response in test [1] (EC50) required 800 nM.
